Source: PubChem
In the library only some 1.5% were active in any assay of this set; here they are far more common.
LANA-H2A inh: blockers of LANA interaction with H2A/H2B – biochemical, FP readout, HTS, primary screen. Protein LANA1 (Human herpesvirus 8 type P (isolate GK18)), Q9QR71. cell-free LANA-H2A/H2B peptide, fluorescence polarization. inhibition, % (no concentration beside the values). 320,000 tested, 0.6% active. AID 2629, 2010; in the data active means inhibition mostly above about 10%, no sharp cut-off; inactive means mostly below about 6.7%
CaV13 ICDI inh: Disruptors of the CACNA1D IQ motif to Ca2+-dependent inactivation inhibitor domain association, primary screening, Förster resonance energy transfer in intact living …; HEK cells, CFP/YFP FRET ICDI-IQ, plate reader, 10 min; percent FRET-ratio fall versus neutral wells; 340,000 tested, 0.098% active; inhibition, % at 12.3 µM;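 active means mean replicate inhibition of at least 30% and at least 1% of replicates passing that level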
CAL PDZ FP-1: untagged CAL PDZ binding inhibitors, primary screen, biochemical, fluorescence polarization, HTS | 300,000 tested, 0.92% active | inhibition, % at 24.9 µM | purified CAL PDZ, TMR-peptide fluorescence polarization, 1 h | Golgi-associated PDZ and coiled-coil motif-containing protein (Homo sapiens), Q9HD26;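 active means mean inhibition of at least 30% with at least half of replicates also reaching 30%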
C-LANA FP: inhibitors of KSHV C-LANA binding to DNA, primary screen, biochemical, fluorescence polarization, FAM-LBS DNA, MBP-C-LANA, single point; 340,000 tested, 0.078% active; inhibition, % at 9 µM;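 active means highest replicate inhibition at or above 60% at 9 µM, even if other replicates fall short; inactive means all replicates below 60% inhibition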
CAL PDZ FP-2: CAL PDZ peptide-binding inhibitors, primary screen, biochemical, fluorescence polarization, Cer-tagged CAL PDZ, HTS; Golgi-associated PDZ and coiled-coil motif-containing protein (Homo sapiens), Q9HD26; 330,000 tested, 0.02% active; inhibition, % at 20 µM; purified CAL PDZ, TMR-peptide fluorescence polarization, 1 h;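 active means highest replicate inhibition of at least 40%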
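Read-out basis: mP drop reported as inhibition | Assay system: Tagged CAL PDZ protein CerCALP, purified | Benchmarks: Unlabelled peptide for full inhibition, DMSO wells as neutral | Schedule: 1 h incubation at room temperature before polarization reading | Buffer or medium: Sodium phosphate/NaCl buffer pH 7.4 with TCEP, IgG, Thesit | Doses: Single point, 20 µM | Measured by: Fluorescence polarization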
Keap1 Nrf2 FP: Keap1-Nrf2 protein-protein interaction inhibitors, primary screen, biochemical, fluorescence polarization, single point. Keap1 Kelch-Nrf2 peptide fluorescence polarization, 1536-well. inhibition, % at 9.4 µM. 340,000 tested, 0.15% active; in the data active means inhibition above about 12%;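 further: human Keap1 Kelch domain with fluorescein labeled Nrf2 9mer peptide probe; higher means more block of Keap1 binding to Nrf2 peptide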
Target sequence (Q14145 whole entry, looked up, the tested form may be a part): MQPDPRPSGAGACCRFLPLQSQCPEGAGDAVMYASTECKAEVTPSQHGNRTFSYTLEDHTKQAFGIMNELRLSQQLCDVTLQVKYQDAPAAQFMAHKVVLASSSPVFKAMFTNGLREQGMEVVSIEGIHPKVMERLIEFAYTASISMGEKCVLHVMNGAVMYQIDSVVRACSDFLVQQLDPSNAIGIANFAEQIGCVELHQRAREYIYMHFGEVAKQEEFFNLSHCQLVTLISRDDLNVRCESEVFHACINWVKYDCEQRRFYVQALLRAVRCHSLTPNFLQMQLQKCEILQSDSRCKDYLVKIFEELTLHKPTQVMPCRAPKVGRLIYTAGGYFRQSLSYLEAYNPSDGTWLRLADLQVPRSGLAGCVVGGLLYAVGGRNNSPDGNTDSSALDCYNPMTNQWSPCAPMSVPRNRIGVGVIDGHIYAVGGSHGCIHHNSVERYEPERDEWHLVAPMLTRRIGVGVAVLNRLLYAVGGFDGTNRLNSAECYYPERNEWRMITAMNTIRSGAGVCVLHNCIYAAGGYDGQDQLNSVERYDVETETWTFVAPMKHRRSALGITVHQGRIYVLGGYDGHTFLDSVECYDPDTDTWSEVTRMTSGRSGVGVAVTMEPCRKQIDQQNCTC
Of the large screens only hits and unclear results are named; the others gave an inactive call; ! = a repeat was not active.

CN1C=CC=C/C1=C1\SC(=S)N(c2ccccc2)C1=O	none
O=C(OC1C2CCC1C1CN(CCc3ccccc3)CC12)c1ccccc1 (centres undefined)	CAL PDZ FP-1 40.6
Cc1nn(Cc2ccc(Cl)c(Cl)c2)c(C)c1NC(=O)c1sc2ccccc2c1Cl	CAL PDZ FP-1 35 (no result: CAL PDZ FP-2)
COC(=O)[C@]12C[C@H](CC(=O)N3CCOCC3)C(=O)N(Cc3ccccc3)C1=C[C@H](C(C)(C)C)O[C@@H]2C	none (no result: LANA-H2A inh, CAL PDZ FP-1, C-LANA FP, CAL PDZ FP-2, Keap1 Nrf2 FP)
COc1ccc(-c2c(NC(C)=O)n(C)c3ccccc3c2=O)cc1	CAL PDZ FP-1 45.0
N/C(=N/OS(=O)(=O)c1ccc([N+](=O)[O-])cc1)c1ccncc1	LANA-H2A inh 37
CC(=O)Nc1ccc(CN(C)c2c(C)nc3ccc(C(=O)N4CCN(C(C)=O)CC4)cn23)cc1	none (no result: LANA-H2A inh, CAL PDZ FP-1, C-LANA FP, CAL PDZ FP-2, Keap1 Nrf2 FP)
COc1ccc(-c2nnn(CC(=O)N(CCN3CCOCC3)C(C(=O)NC3CCCC3)c3ccco3)n2)cc1 (centres undefined)	CAL PDZ FP-1 52.7
Cc1ccc(C(=O)CSc2nnc(C3CC3)n2C2CC2)s1	CAL PDZ FP-1 63
C#CCN1C(=O)C2(OCCO2)c2ccccc21	none
N#C/C(=N\Nc1ccc(F)cc1)C(=N)N1CCCCCC1	none (no result: CAL PDZ FP-1)
O=C(Nc1cccc(Cl)c1)N1CCN(C/C=C/c2ccccc2)CC1	CAL PDZ FP-1 47.7
O=C(C(=O)N1CCN(C(=O)c2ccccc2C(F)(F)F)CC1)c1cccc(C(F)(F)F)c1	none (no result: LANA-H2A inh, CAL PDZ FP-1, C-LANA FP, CAL PDZ FP-2, Keap1 Nrf2 FP)
O=C(NCCc1ccccc1Cl)[C@@H]1CCCN1C(=O)[C@H](Cc1cccnc1)NC(=O)N1CCOCC1	none (no result: LANA-H2A inh, CAL PDZ FP-1, C-LANA FP, CAL PDZ FP-2, Keap1 Nrf2 FP)
CCCCNC(=O)c1nc(-c2ccccc2)oc1-c1ccc(Cl)cc1	none (no result: LANA-H2A inh, CAL PDZ FP-1, C-LANA FP, CAL PDZ FP-2, Keap1 Nrf2 FP)
Cc1cc(C)c2c(CN3CCC(C)CC3)cc(=O)oc2c1	CAL PDZ FP-1 80
NS(=O)(=O)c1ccc(CCNC(=O)c2cc([N+](=O)[O-])ccc2N2CCCCC2)cc1	none
COc1ccc(-c2csc(N(Cc3ccco3)C(=O)c3cccs3)n2)cc1	CAL PDZ FP-2 191
Cc1cc(C)cc(NC(=O)CN2C(=O)NC(Cc3c[nH]c4ccccc34)C2=O)c1 (centres undefined)	none
COc1ccc(C(=O)C(=O)N2CCN(C(=O)c3ccccc3C(F)(F)F)CC2)cc1OC	none (no result: LANA-H2A inh, CAL PDZ FP-1, C-LANA FP, CAL PDZ FP-2, Keap1 Nrf2 FP)
CC(Sc1nnc(C2CC2)n1C1CC1)C(=O)Nc1cccc(S(=O)(=O)N2CCOCC2)c1 (centres undefined)	LANA-H2A inh 18.4 (no result: CAL PDZ FP-1)
COc1ccc(OCC(O)CN(C)C(=O)/C=C/c2cccc([N+](=O)[O-])c2)cc1 (centres undefined)	CAL PDZ FP-1 86
CCc1nc2c(OCc3ccc(Cl)cc3Cl)cccn2c1N(C)C(=O)CC(C)C	none (no result: LANA-H2A inh, CAL PDZ FP-1, C-LANA FP, CAL PDZ FP-2, Keap1 Nrf2 FP)
O=C(C(=O)N1CCC(CNS(=O)(=O)c2cccc(C(F)(F)F)c2)CC1)c1cc2ccccc2o1	none (no result: LANA-H2A inh, CAL PDZ FP-1, C-LANA FP, CAL PDZ FP-2, Keap1 Nrf2 FP)
COc1cccc(CN2CCC2(C)C(=O)Nc2ccc3c(c2)OCO3)c1F (centres undefined)	none (no result: LANA-H2A inh, CAL PDZ FP-1, C-LANA FP, CAL PDZ FP-2, Keap1 Nrf2 FP)
COc1ccc(-c2ccc3c(n2)CCCN3S(=O)(=O)c2ccc(C#N)cc2)cc1	none (no result: LANA-H2A inh, CAL PDZ FP-1, C-LANA FP, CAL PDZ FP-2, Keap1 Nrf2 FP)
COc1ccc2[nH]c(=O)c(CN(C(=O)c3cccnc3)c3ccc(C)cc3C)cc2c1	CAL PDZ FP-1 33.5
Cc1cc(C)n(Cc2ccc(C(=O)O)cc2)n1	none
CC(C)(C)c1ccc(C(=O)N/N=C/c2ccccn2)cc1	none
COC(=O)[C@]12C[C@H](CC(=O)NCc3ccc(C)o3)C(=O)N(Cc3ccccc3)C1=C[C@H](C(C)(C)C)O[C@@H]2C	none (no result: LANA-H2A inh, CAL PDZ FP-1, C-LANA FP, CAL PDZ FP-2, Keap1 Nrf2 FP)
N/C(=N\N=C\c1ccc(O)c(O)c1)c1nonc1N	LANA-H2A inh 18
NC(=O)c1cc[n+](CC2=C(C(=O)O)N3C(=O)[C@@H](NC(=O)C(c4ccccc4)S(=O)(=O)[O-])[C@H]3SC2)cc1 (some centres undefined)	C-LANA FP 102, Keap1 Nrf2 FP 23 (no result: CaV13 ICDI inh)
C=CCn1cnnc1SCC(=O)NCC1COc2ccccc2O1 (centres undefined)	none (no result: LANA-H2A inh)
CN(C(=O)c1cccc(NC(=O)Cc2ccc(NC(=O)C3CCN(C(=O)CCc4ccccc4)CC3)cc2)c1)C1CCCC1	none (no result: LANA-H2A inh, CAL PDZ FP-1, C-LANA FP, CAL PDZ FP-2, Keap1 Nrf2 FP)
Cc1cnc(C(=O)N2CCN(S(=O)(=O)c3cc(C(F)(F)F)cc(C(F)(F)F)c3)CC2)cn1	none (no result: LANA-H2A inh)
COC(=O)c1csc(S(=O)(=O)N2CCOCC2)c1OC	none
CCOc1ccc(C(=O)/C=C/c2ccc(OC)c(OC)c2)cc1	CAL PDZ FP-1 60.5
CCCc1ccc(-c2cc(NC(=O)Cc3c(C)[nH]c4ccccc34)ccc2N(C)c2cccnc2)cc1	none (no result: LANA-H2A inh, CAL PDZ FP-1, C-LANA FP, CAL PDZ FP-2, Keap1 Nrf2 FP)
O=C(CN1C(=O)S/C(=C\c2ccccn2)C1=O)Nc1ccccc1	none (no result: CAL PDZ FP-1)
O=C1CC(=O)Nc2cc(S(=O)(=O)N3CCOc4ccc(Cl)cc43)ccc2N1	LANA-H2A inh 31.4 (no result: CAL PDZ FP-1)
O=C(CCn1c(=S)oc2ccccc21)Nc1cccc(F)c1	LANA-H2A inh 129
O=[N+]([O-])/C(C=Nc1ccccc1O)=C\Nc1ccccc1O	CAL PDZ FP-1 35.1 (no result: LANA-H2A inh)
COC(=O)C1=C(C)N(C)C(=NCc2cccc(C(F)(F)F)c2)NC1c1ccc(C(F)(F)F)cc1 (centres undefined)	none (no result: LANA-H2A inh, CAL PDZ FP-1, C-LANA FP, CAL PDZ FP-2, Keap1 Nrf2 FP)
CCCn1nc(-c2ccccc2)c2nc3ccccc3nc21	none (no result: CAL PDZ FP-1, C-LANA FP, CAL PDZ FP-2, Keap1 Nrf2 FP)
CC[C@H](NC(=O)[C@@H](Cc1ccccc1)NC(=O)[C@H]1O[C@@H](n2cnc3c(=O)[nH]c(N)nc32)[C@H](O)[C@@H]1O)c1ccccc1	none (no result: LANA-H2A inh, CAL PDZ FP-1, C-LANA FP, CAL PDZ FP-2, Keap1 Nrf2 FP)
O=C(NCc1ccco1)Nc1c(Cl)cc(Cl)cc1Cl	none (no result: LANA-H2A inh, CAL PDZ FP-1, C-LANA FP, CAL PDZ FP-2, Keap1 Nrf2 FP)
Cc1cc(C)n(CC(O)Cn2c3ccccc3c3ccccc32)c(=O)n1 (centres undefined)	none (no result: CaV13 ICDI inh)
Cc1cn(S(=O)(=O)c2ccc(Cl)cc2)c(C)n1	CAL PDZ FP-1 78.0
Cc1ccc(/C=N/N(C)S(=O)(=O)c2ccc(C)cc2)cc1	CAL PDZ FP-1 49 (no result: CAL PDZ FP-2)
C1CCN(c2nc3nonc3nc2N2CCCC2)C1	none
CC1CCC(NC(=O)c2nn(C)c3c2CSc2ccccc2-3)CC1 (centres undefined)	CAL PDZ FP-1 70
CS(=O)(=O)Nc1nc2n(n1)C(c1ccccc1)C=C(c1ccc(Br)cc1)N2 (centres undefined)	C-LANA FP 73.8, Keap1 Nrf2 FP 35.4 (no result: CaV13 ICDI inh)
CCn1cc(CNc2nc3nonc3nc2N2CCCCC2)cn1	CAL PDZ FP-1 72.0
Cc1ccccc1C(=O)N[C@H](C(=O)N1CCC[C@H]1C(=O)NCc1ccccc1)c1ccccc1	none (no result: LANA-H2A inh, CAL PDZ FP-1, C-LANA FP, CAL PDZ FP-2, Keap1 Nrf2 FP)
O=CNc1cc(-c2cccc(O)c2)cn2c(-c3ccc(F)cc3)cnc12	none (no result: LANA-H2A inh, CAL PDZ FP-1, C-LANA FP, CAL PDZ FP-2, Keap1 Nrf2 FP)
CO[C@H]1C=CO[C@@]2(C)Oc3c(C)c(O)c4c(O)c(c(C=NN5CCN(C)CC5)c(O)c4c3C2=O)NC(=O)C(C)=CC=C[C@H](C)[C@H](O)[C@@H](C)[C@@H](O)[C@@H](C)[C@H](OC(C)=O)[C@@H]1C	LANA-H2A inh 49!
